From ChEMBL document CHEMBL2040804, “A SAR study on a series of synthetic lipophilic chalcones as inhibitor of transcription factor NF-κB” (Eur J Med Chem, 2012)
One block for each molecule: values may come before it.

Assays:
Format in all cases: cell-based
RAW264.7 [1] = assay: Cytotoxicity against mouse RAW264.7 cells by MTT assay
RAW264.7 [2] = assay: Inhibition of LPS-induced NF-kappaB activation in mouse RAW264.7 cells transfected with IKKbeta-pSV-b-galactosidase control vector at 30 uM after 20 hrs by secretory alkaline phosphatase assay
In short: (§1)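 RAW 264.7 cells stably carrying a pNF-κB-SEAP-NPT reporter were transfected by lipofectamine with a constitutively active IKKβ vector plus pSV-β-galactosidase control vector. Cells were treated with samples for 20 h. Culture medium aliquots were heated at 65 °C for 5 min and reacted with 4-methylumbelliferyl phosphate in the dark. SEAP fluorescence was read at ex 360/em 449 nm and normalized to β-galactosidase activity.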

[3] = Inhibition of LPS-induced NF-kappaB activation in mouse RAW264.7 cells transfected with IKKbeta-pSV-b-galactosidase control vector after 20 hrs by secretory alkaline phosphatase assay; in short: as §1

Compound: CCCCCCCCCCCCCCCCCCOc1cccc(O)c1C(=O)/C=C/c1ccc(O)cc1
- IC50 (RAW264.7 [1]): > 30 µM
- inhibition (RAW264.7 [2]): 22%
- IC50 [3]: > 30 µM

Compound: CCCCCCOc1cccc(O)c1C(=O)/C=C/c1ccc(O)cc1
- IC50 (RAW264.7 [1]): > 30 µM
- inhibition (RAW264.7 [2]): 15%
- IC50 [3]: > 30 µM

Compound: CCCCCCCCCCOc1cccc(O)c1C(=O)/C=C/c1ccccc1O
- IC50 (RAW264.7 [1]): > 30 µM
- inhibition (RAW264.7 [2]): 45%
- IC50 [3]: > 30 µM

Compound: O=C(/C=C/c1ccc(O)cc1)c1c(O)cccc1OCC1CCCCC1
- IC50 (RAW264.7 [1]): > 30 µM
- inhibition (RAW264.7 [2]): 60%
- IC50 [3]: > 30 µM

Compound: CCCCCCOc1cccc(O)c1C(=O)/C=C/c1ccc(OCCCCC)cc1
- IC50 (RAW264.7 [1]): > 30 µM
- inhibition (RAW264.7 [2]): 17%
- IC50 [3]: > 30 µM

Compound: CCCCCCCCCCCCOc1cccc(O)c1C(O)CCc1ccc(O)cc1 (configuration not stated)
- IC50 (RAW264.7 [1]): > 30 µM
- inhibition (RAW264.7 [2]): 80%
- IC50 [3]: > 30 µM

Compound: CCCCCCCCCCCCOc1cccc(O)c1C(=O)CCc1ccc(O)cc1
- IC50 (RAW264.7 [1]): > 30 µM
- inhibition (RAW264.7 [2]): 52%
- IC50 [3]: > 30 µM

Compound: CCCCC/C=C\CCCCOc1cccc(O)c1C(=O)/C=C/c1ccc(O)cc1
- IC50 (RAW264.7 [1]): > 30 µM
- inhibition (RAW264.7 [2]): 8%
- IC50 [3]: > 30 µM

Compound: CCCCCCCCCCOc1cccc(O)c1C(=O)/C=C/c1ccc(OC)cc1
- IC50 (RAW264.7 [1]): > 30 µM
- inhibition (RAW264.7 [2]): 18%
- IC50 [3]: > 30 µM

Compound: CCCCCCCCCCOc1cccc(O)c1C(=O)/C=C/c1cc(OC)c(O)c(OC)c1
- IC50 (RAW264.7 [1]): > 30 µM
- inhibition (RAW264.7 [2]): 53%
- IC50 [3]: > 30 µM

Compound: O=C(/C=C/c1ccc(O)cc1)c1c(O)cccc1OCc1ccccc1
- IC50 (RAW264.7 [1]): > 30 µM
- inhibition (RAW264.7 [2]): 28%
- IC50 [3]: > 30 µM

Compound: CCCCCCCCCCOc1cccc(O)c1C(=O)/C=C/c1cccc(O)c1
- IC50 (RAW264.7 [1]): > 30 µM
- inhibition (RAW264.7 [2]): 22%
- IC50 [3]: > 30 µM

Compound: CCCCCCCCCCOc1cccc(O)c1C(=O)/C=C/c1ccc(C)cc1
- IC50 (RAW264.7 [1]): > 30 µM
- inhibition (RAW264.7 [2]): 8%
- IC50 [3]: > 30 µM

Compound: CCCCCCCCCCOc1cccc(O)c1C(=O)/C=C/c1ccc(Cl)c(Cl)c1
- IC50 (RAW264.7 [1]): > 30 µM
- inhibition (RAW264.7 [2]): 26%
- IC50 [3]: > 30 µM

Compound: CCCCCCCCCCCCCCCCOc1cccc(O)c1C(=O)/C=C/c1ccc(O)cc1
- IC50 (RAW264.7 [1]): > 30 µM
- inhibition (RAW264.7 [2]): 42%
- IC50 [3]: > 30 µM

Compound: CCCCCCCCCCCCCCOc1cccc(O)c1C(=O)/C=C/c1ccc(OCCCCCCCCCCCCC)cc1
- IC50 (RAW264.7 [1]): > 30 µM
- inhibition (RAW264.7 [2]): 10%
- IC50 [3]: > 30 µM

Now those with a lower IC50 [3], led by results:

- IC50 [3]: 29 µM
Compound: CCCCCCCCCCCCCCOc1ccc(C(=O)/C=C/c2ccc(O)cc2)c(O)c1
- IC50 (RAW264.7 [1]): > 30 µM
- inhibition (RAW264.7 [2]): 50%

- IC50 [3]: 10 µM
Compound: CC(C)CCOc1cccc(O)c1C(=O)/C=C/c1ccc(O)cc1
- IC50 (RAW264.7 [1]): > 30 µM
- inhibition (RAW264.7 [2]): 100%

- IC50 [3]: 9.6 µM
Compound: CCCCCCCCCCOc1cccc(O)c1C(=O)/C=C/c1ccc(O)c(Cl)c1
- IC50 (RAW264.7 [1]): > 30 µM
- inhibition (RAW264.7 [2]): 100%

- IC50 [3]: 9.6 µM
Compound: CCCCCCCCC(CCCCCC)CCOc1cccc(O)c1C(=O)/C=C/c1ccc(O)cc1 (configuration not stated)
- IC50 (RAW264.7 [1]): > 30 µM
- inhibition (RAW264.7 [2]): 100%

- IC50 [3]: 9.4 µM
Compound: CCCCCCCCCCCCOc1cccc(O)c1C(=O)/C=C/c1ccc(O)cc1
- IC50 (RAW264.7 [1]): > 30 µM
- inhibition (RAW264.7 [2]): 100%

- IC50 [3]: 5 µM
Compound: CCCCCCCCOc1cccc(O)c1C(=O)/C=C/c1ccc(O)cc1
- IC50 (RAW264.7 [1]): > 30 µM
- inhibition (RAW264.7 [2]): 100%

- IC50 [3]: 4.2 µM
Compound: CCCCCCCCCCCCCCOc1cccc(O)c1C(=O)/C=C/c1ccc(O)cc1
- IC50 (RAW264.7 [1]): > 30 µM
- inhibition (RAW264.7 [2]): 100%

- IC50 [3]: 2.7 µM
Compound: CCCCCCCCCCOc1cccc(O)c1C(=O)/C=C/c1ccc(O)cc1
- IC50 (RAW264.7 [1]): > 30 µM
- inhibition (RAW264.7 [2]): 100%
